Reference: ChEMBL document CHEMBL3045504, “Activity of 1,4-benzoquinones against formosan subterranean termites (Coptotermes formosanus)” (2008)

Experiments:
Type in all cases: functional
[1] = system: Coptotermes formosanus; assay: Termiticidal activity against Coptotermes formosanus placed on 0.01 % wt/wt compound treated filter paper assessed as termite mortality measured 21 days post compound exposure
How it was run: (§1)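 Treated filter paper disks moistened with 100 µL water; 20 C. formosanus workers (third instar or greater) plus 1 soldier per dish from field colonies kept on spruce, ca. 100% RH, 26.6 °C. Daily mortality scored for 3 weeks; cumulative percent mortality from four replicates, each a different colony; water-only controls; ANOVA, protected Fisher LSD (P < 0.05) after arcsine square-root transform.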

[2] = system: Coptotermes formosanus; assay: Termiticidal activity against Coptotermes formosanus placed on 0.05 % wt/wt compound treated filter paper assessed as termite mortality measured 9 days post compound exposure; how it was run: as §1
[3] = system: Coptotermes formosanus; assay: Termiticidal activity against Coptotermes formosanus placed on 1 % wt/wt compound treated filter paper assessed as termite mortality measured 21 days post compound exposure
[4] = system: Coptotermes formosanus; assay: Termiticidal activity against Coptotermes formosanus placed on 0.01 % wt/wt compound treated filter paper assessed as termite mortality measured 9 days post compound exposure; how it was run: as §1
[5] = system: Coptotermes formosanus; assay: Termiticidal activity against Coptotermes formosanus placed on 0.001 % wt/wt compound treated filter paper assessed as termite mortality measured 9 days post compound exposure; how it was run: as §1
[6] = system: Coptotermes formosanus; assay: Termiticidal activity against Coptotermes formosanus placed on 0.5 % wt/wt compound treated filter paper assessed as termite mortality measured 11 days post compound exposure; how it was run: as §1
[7] = system: Coptotermes formosanus; assay: Termiticidal activity against Coptotermes formosanus placed on 0.5 % wt/wt compound treated filter paper assessed as termite mortality measured 13 days post compound exposure; how it was run: as §1
[8] = system: Coptotermes formosanus; assay: Termiticidal activity against Coptotermes formosanus placed on 0.5 % wt/wt compound treated filter paper assessed as termite mortality measured 6 days post compound exposure; how it was run: as §1
[9] = system: Coptotermes formosanus; assay: Antifeedant activity against Coptotermes formosanus placed on 0.01 % wt/wt compound treated filter paper assessed as filter paper consumption measured 21 days post compound exposure
[10] = system: Coptotermes formosanus; assay: Termiticidal activity against Coptotermes formosanus placed on 0.05 % wt/wt compound treated filter paper assessed as termite mortality measured 17 days post compound exposure; how it was run: as §1
[11] = system: Coptotermes formosanus; assay: Termiticidal activity against Coptotermes formosanus placed on 0.05 % wt/wt compound treated filter paper assessed as termite mortality measured 11 days post compound exposure; how it was run: as §1
[12] = system: Coptotermes formosanus; assay: Termiticidal activity against Coptotermes formosanus placed on 0.05 % wt/wt compound treated filter paper assessed as termite mortality measured 6 days post compound exposure; how it was run: as §1
[13] = system: Coptotermes formosanus; assay: Termiticidal activity against Coptotermes formosanus placed on 0.1 % wt/wt compound treated filter paper assessed as termite mortality measured 13 days post compound exposure; how it was run: as §1
[14] = system: Coptotermes formosanus; assay: Termiticidal activity against Coptotermes formosanus placed on 0.1 % wt/wt compound treated filter paper assessed as termite mortality measured 11 days post compound exposure; how it was run: as §1
[15] = system: Coptotermes formosanus; assay: Termiticidal activity against Coptotermes formosanus placed on 0.1 % wt/wt compound treated filter paper assessed as termite mortality measured 17 days post compound exposure; how it was run: as §1
[16] = system: Coptotermes formosanus; assay: Antifeedant activity against Coptotermes formosanus placed on 1 % wt/wt compound treated filter paper assessed as filter paper consumption measured 21 days post compound exposure (reference value: 85 +/- 15.1 mg)
[17] = system: Coptotermes formosanus; assay: Antifeedant activity against Coptotermes formosanus placed on 0.05 % wt/wt compound treated filter paper assessed as filter paper consumption measured 21 days post compound exposure
[18] = system: Coptotermes formosanus; assay: Antifeedant activity against Coptotermes formosanus placed on 0.1 % wt/wt compound treated filter paper assessed as filter paper consumption measured 21 days post compound exposure (reference value: 54.4 +/- 20.7 mg)
[19] = system: Coptotermes formosanus; assay: Termiticidal activity against Coptotermes formosanus placed on 0.001 % wt/wt compound treated filter paper assessed as termite mortality measured 21 days post compound exposure; how it was run: as §1
[20] = system: Coptotermes formosanus; assay: Termiticidal activity against Coptotermes formosanus placed on 0.001 % wt/wt compound treated filter paper assessed as termite mortality measured 6 days post compound exposure; how it was run: as §1
[21] = system: Coptotermes formosanus; assay: Termiticidal activity against Coptotermes formosanus placed on 0.5 % wt/wt compound treated filter paper assessed as termite mortality measured 9 days post compound exposure; how it was run: as §1
[22] = system: Coptotermes formosanus; assay: Termiticidal activity against Coptotermes formosanus placed on 1 % wt/wt compound treated filter paper assessed as termite mortality measured 3 days post compound exposure
[23] = system: Coptotermes formosanus; assay: Termiticidal activity against Coptotermes formosanus placed on 0.001 % wt/wt compound treated filter paper assessed as termite mortality measured 13 days post compound exposure; how it was run: as §1
[24] = system: Coptotermes formosanus; assay: Termiticidal activity against Coptotermes formosanus placed on 0.5 % wt/wt compound treated filter paper assessed as termite mortality measured 21 days post compound exposure; how it was run: as §1
[25] = system: Coptotermes formosanus; assay: Termiticidal activity against Coptotermes formosanus placed on 0.001 % wt/wt compound treated filter paper assessed as termite mortality measured 11 days post compound exposure; how it was run: as §1
[26] = system: Coptotermes formosanus; assay: Termiticidal activity against Coptotermes formosanus placed on 0.1 % wt/wt compound treated filter paper assessed as termite mortality measured 6 days post compound exposure; how it was run: as §1
[27] = system: Coptotermes formosanus; assay: Termiticidal activity against Coptotermes formosanus placed on 0.05 % wt/wt compound treated filter paper assessed as termite mortality measured 21 days post compound exposure; how it was run: as §1
[28] = system: Coptotermes formosanus; assay: Termiticidal activity against Coptotermes formosanus placed on 0.01 % wt/wt compound treated filter paper assessed as termite mortality measured 6 days post compound exposure; how it was run: as §1
[29] = system: Coptotermes formosanus; assay: Antifeedant activity against Coptotermes formosanus placed on 0.001 % wt/wt compound treated filter paper assessed as filter paper consumption measured 21 days post compound exposure
[30] = system: Coptotermes formosanus; assay: Antifeedant activity against Coptotermes formosanus placed on 0.5 % wt/wt compound treated filter paper assessed as filter paper consumption measured 21 days post compound exposure (reference value: 54.4 +/- 20.7 mg)
[31] = system: Coptotermes formosanus; assay: Termiticidal activity against Coptotermes formosanus placed on 0.05 % wt/wt compound treated filter paper assessed as termite mortality measured 13 days post compound exposure; how it was run: as §1
[32] = system: Coptotermes formosanus; assay: Termiticidal activity against Coptotermes formosanus placed on 1 % wt/wt compound treated filter paper assessed as termite mortality measured 11 days post compound exposure
[33] = system: Coptotermes formosanus; assay: Termiticidal activity against Coptotermes formosanus placed on 0.01 % wt/wt compound treated filter paper assessed as termite mortality measured 17 days post compound exposure; how it was run: as §1
[34] = system: Coptotermes formosanus; assay: Termiticidal activity against Coptotermes formosanus placed on 0.001 % wt/wt compound treated filter paper assessed as termite mortality measured 17 days post compound exposure; how it was run: as §1
[35] = system: Coptotermes formosanus; assay: Termiticidal activity against Coptotermes formosanus placed on 0.1 % wt/wt compound treated filter paper assessed as termite mortality measured 9 days post compound exposure; how it was run: as §1
[36] = system: Coptotermes formosanus; assay: Termiticidal activity against Coptotermes formosanus placed on 0.5 % wt/wt compound treated filter paper assessed as termite mortality measured 17 days post compound exposure; how it was run: as §1
[37] = system: Coptotermes formosanus; assay: Termiticidal activity against Coptotermes formosanus placed on 0.1 % wt/wt compound treated filter paper assessed as termite mortality measured 21 days post compound exposure; how it was run: as §1
[38] = system: Coptotermes formosanus; assay: Termiticidal activity against Coptotermes formosanus placed on 0.01 % wt/wt compound treated filter paper assessed as termite mortality measured 11 days post compound exposure; how it was run: as §1
[39] = system: Coptotermes formosanus; assay: Termiticidal activity against Coptotermes formosanus placed on 0.01 % wt/wt compound treated filter paper assessed as termite mortality measured 13 days post compound exposure; how it was run: as §1
[40] = system: Coptotermes formosanus; assay: Antifeedant activity against Coptotermes formosanus placed on 0.1 % wt/wt compound treated filter paper assessed as filter paper consumption measured 21 days post compound exposure (reference value: 44.6 +/- 0.0 mg)
[41] = system: Coptotermes formosanus; assay: Antifeedant activity against Coptotermes formosanus placed on 0.01 % wt/wt compound treated filter paper assessed as filter paper consumption measured 21 days post compound exposure (reference value: 44.6 +/- 0.0 mg)
[42] = system: Coptotermes formosanus; assay: Antifeedant activity against Coptotermes formosanus placed on 0.001 % wt/wt compound treated filter paper assessed as filter paper consumption measured 21 days post compound exposure (reference value: 44.6 +/- 0.0 mg)
[43] = system: Coptotermes formosanus; assay: Antifeedant activity against Coptotermes formosanus placed on 0.5 % wt/wt compound treated filter paper assessed as filter paper consumption measured 21 days post compound exposure (reference value: 44.6 +/- 0.0 mg)
[44] = system: Coptotermes formosanus; assay: Antifeedant activity against Coptotermes formosanus placed on 1 % wt/wt compound treated filter paper assessed as filter paper consumption measured 21 days post compound exposure (reference value: 15.9 +/- 10.4 mg)
[45] = system: Coptotermes formosanus; assay: Antifeedant activity against Coptotermes formosanus placed on 0.05 % wt/wt compound treated filter paper assessed as filter paper consumption measured 21 days post compound exposure (reference value: 44.6 +/- 0.0 mg)
[46] = system: Coptotermes formosanus; assay: Antifeedant activity against Coptotermes formosanus placed on 1 % wt/wt compound treated filter paper assessed as filter paper consumption measured 21 days post compound exposure (reference value: 54.4 +/- 20.7 mg)

Compound | mortality [1] | mortality [2] | mortality [3] | mortality [4] | mortality [5] | mortality [6] | mortality [7] | mortality [8] | mortality [10] | mortality [11] | mortality [12] | mortality [13] | mortality [14] | mortality [15] | mortality [19] | mortality [20] | mortality [21] | mortality [22] | mortality [23] | mortality [32] | other results
CC1=CC(=O)C(C(C)C)=CC1=O [THYMOQUINONE] | 11.7% | 0% | 100% | 3.3% | 1.7% | 6.7% | 10% | 1.7% | 6.7% | 0% | 0% | 6.7% | 1.7% | 8.3% | 5% | 0% | 6.7% | 100% | 1.7% | 100% | Activity [9]: 75.4 mg; Activity [16]: 0 mg; Activity [17]: 74 mg; Activity [18]: 83.5 mg; mortality [24]: 18.3%; mortality [25]: 1.7%; mortality [26]: 0%; mortality [27]: 8.3%; mortality [28]: 0%; Activity [29]: 80.6 mg; Activity [30]: 93.1 mg; mortality [31]: 6.7%; mortality [33]: 5%; mortality [34]: 5%; mortality [35]: 1.7%; mortality [36]: 11.7%; mortality [37]: 8.3%; mortality [38]: 3.3%; mortality [39]: 5%
CCCCCC1=CC(=O)C=C(OC)C1=O [Primin] | 21.7% | 3.3% | 100% | 0% | 0% | 91.7% | 96.7% | 56.7% | 8.3% | 3.3% | 3.3% | 36.7% | 28.3% | 40% | 8.3% | 0% | 80% | 87.5% | 0% | 100% | Activity [40]: 26.8 mg; Activity [41]: 48.4 mg; Activity [42]: 48.8 mg; mortality [24]: 100%; mortality [25]: 0%; mortality [26]: 21.7%; mortality [27]: 25%; Activity [43]: 4.9 mg; mortality [28]: 0%; mortality [31]: 5%; mortality [33]: 10%; mortality [34]: 1.7%; Activity [44]: 0.1 mg; mortality [35]: 21.7%; mortality [36]: 100%; mortality [37]: 50%; mortality [38]: 0%; mortality [39]: 5%; Activity [45]: 42.2 mg
CC1=CC(=O)C(C)=C(C)C1=O | – | – | 36.7% | – | – | – | – | – | – | – | – | – | – | – | – | – | – | 0% | – | 18.3% | Activity [46]: 55.4 mg
